Experimental data from PMC2659725 (Archives of biochemistry and biophysics, 2009).
Entries after “also recorded” stand apart in the source; their conditions may differ. Read-outs that look alike come from different tables or passages of the source.

Experiments:
[1] = molecular target: tubulin (Bos taurus, UniProt P81947+Q6B856); format: biochemical, bovine; conditions: for Effect on paclitaxel-induced tubulin assembly: 30 μM tubulin, 30 μM paclitaxel
[2] = tested on: tubulin; test: Critical concentration of tubulin for paclitaxel-induced assembly; format: biochemical, bovine; conditions: 10 μM paclitaxel
Method in brief: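 Bovine brain tubulin, MAP-free, carrying E-site GDP and N-site GTP, with no exogenous GTP or Mg2+. Assay buffer 0.1 M Mes (pH 6.9) with 10 μM paclitaxel, plus heat-treated MAPs or MAPs with GTP where indicated. Components mixed at 0 °C, held 2 min, jumped to 30 °C and followed about 30 min. Turbidity read at 350 nm.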

[3] = tested on: tubulin; conditions: paclitaxel, 37 °C, cited from earlier work
[4] = molecular target: tubulin with MAPs (Bos taurus, UniProt P81947+Q6B856); test: Paclitaxel-induced tubulin assembly with heat-treated MAPs; format: biochemical, bovine
[5] = tested on: subtilisin-treated tubulin; test: Paclitaxel-induced assembly of subtilisin-treated tubulin; format: biochemical, bovine; conditions: same tubulin concentration (10 μM)
[6] = tested on: taxoid site of microtubules; test: Displacement of a fluorescent taxoid analog from microtubules; format: binding; conditions: fluorescence anisotropy; personal communication, Dr. Fernando Díaz
[7] = molecular target: tubulin E-site; conditions: read-out: Kd for GDP binding to the E-site; cited from earlier work
[8] = molecular target: microtubules (Bos taurus, UniProt P81947+Q6B856); test: Lengths of paclitaxel-induced microtubules by electron microscopy; format: biochemical, bovine; conditions: for Mean microtubule length ± SD, Average / Mean microtubule length ± SD, Experiment I / Mean microtubule length ± SD, Experiment II: paclitaxel-induced microtubules
Method in brief: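 Paclitaxel-induced polymers were formed with GDP at the stated levels and monitored turbidimetrically. Samples were placed on carbon-coated formvar copper grids and stained with 1% uranyl acetate. Lengths were measured from EM negatives.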

Sequence of microtubules (P81947 whole entry): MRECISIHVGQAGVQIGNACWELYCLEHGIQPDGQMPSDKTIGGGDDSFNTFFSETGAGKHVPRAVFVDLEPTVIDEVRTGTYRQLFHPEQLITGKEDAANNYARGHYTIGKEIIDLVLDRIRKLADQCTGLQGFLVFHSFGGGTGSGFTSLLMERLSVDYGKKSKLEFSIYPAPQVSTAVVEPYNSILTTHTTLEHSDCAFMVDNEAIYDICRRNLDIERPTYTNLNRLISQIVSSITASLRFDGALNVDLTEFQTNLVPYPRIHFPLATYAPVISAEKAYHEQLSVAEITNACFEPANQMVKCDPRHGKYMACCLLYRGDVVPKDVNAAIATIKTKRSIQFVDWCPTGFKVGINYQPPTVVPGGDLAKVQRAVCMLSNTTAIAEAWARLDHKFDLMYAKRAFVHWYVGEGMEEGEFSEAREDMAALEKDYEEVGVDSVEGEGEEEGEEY
Sequence of microtubules (Q6B856 whole entry): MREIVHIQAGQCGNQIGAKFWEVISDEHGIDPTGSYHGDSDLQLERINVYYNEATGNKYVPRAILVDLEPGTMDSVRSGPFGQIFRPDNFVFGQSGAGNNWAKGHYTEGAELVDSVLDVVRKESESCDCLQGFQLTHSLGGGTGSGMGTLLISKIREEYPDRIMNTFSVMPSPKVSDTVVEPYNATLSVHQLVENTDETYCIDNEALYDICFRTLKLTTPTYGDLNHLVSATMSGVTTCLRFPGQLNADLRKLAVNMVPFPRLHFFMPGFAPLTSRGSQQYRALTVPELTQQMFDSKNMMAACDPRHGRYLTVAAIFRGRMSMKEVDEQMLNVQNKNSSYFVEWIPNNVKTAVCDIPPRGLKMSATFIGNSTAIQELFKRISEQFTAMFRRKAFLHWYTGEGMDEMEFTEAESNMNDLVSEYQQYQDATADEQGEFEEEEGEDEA
Sequence of tubulin (Bos taurus, UniProt P81947+Q6B856) (P81947 whole entry): as the sequence (P81947 whole entry) above
Sequence of tubulin (Bos taurus, UniProt P81947+Q6B856) (Q6B856 whole entry): as the sequence (Q6B856 whole entry) above
Sequence of tubulin with MAPs (P81947 whole entry): as the sequence (P81947 whole entry) above
Sequence of tubulin with MAPs (Q6B856 whole entry): as the sequence (Q6B856 whole entry) above

## Nc1ncnc2c1ncn2[C@@H]1O[C@H](COP(=O)(O)OP(=O)(O)O)[C@@H](O)[C@H]1O [ADP]
[1]; no exogenous GTP
  Effect on paclitaxel-induced tubulin assembly: had any inhibitory effect, nor did

## CC(=O)O[C@H]1C(=O)[C@@]2(C)[C@H]([C@H](OC(=O)c3ccccc3)[C@]3(O)C[C@H](OC(=O)[C@H](O)[C@@H](NC(=O)c4ccccc4)c4ccccc4)C(C)=C1C3(C)C)[C@]1(OC(C)=O)CO[C@@H]1C[C@@H]2O [paclitaxel, Paclitaxel]
[2]; 15 μM to 1.6 μM
  Reduction in critical concentration by subtilisin treatment: ~10 fold
[2]; 30 °C, MAPs alone added
  Critical concentration of tubulin: about 3.5 μM
[2]; both MAPs and GTP added
  Critical concentration of tubulin: less than 1 μM
[2]; subtilisin-treated tubulin
  Critical concentration of subtilisin-treated tubulin: 1.6 µM
[1]; tubulin and paclitaxel both at 10 μM, no GTP, no MAPs
  Extent of tubulin assembly: negligible assembly
[3]; no GTP, no MAPs, obtained previously
  Critical concentration of tubulin: 22 to 28 µM
[3]; with MAPs, different protein preparations
  Critical concentration of tubulin: 2 to 5 µM

## Nc1ncnc2c1ncn2[C@@H]1O[C@H](COP(=O)(O)OP(=O)(O)OP(=O)(O)O)[C@@H](O)[C@H]1O [ATP]
[1]; no exogenous GTP
  Effect on paclitaxel-induced tubulin assembly: weak inhibitory effect; also recorded: extensive inhibition; also recorded: inhibited

## Nc1ccn([C@@H]2O[C@H](COP(=O)(O)OP(=O)(O)O)[C@@H](O)[C@H]2O)c(=O)n1 [CDP]
[1]; no exogenous GTP
  Effect on paclitaxel-induced tubulin assembly: had any inhibitory effect, nor did

## COc1cc([C@@H]2c3cc4c(cc3[C@H](O)[C@H]3COC(=O)[C@H]23)OCO4)cc(OC)c1OC [podophyllotoxin, Podophyllotoxin]
[4]
  IC50: < 5 µM

## O=c1ccn([C@@H]2O[C@H](COP(=O)(O)OP(=O)(O)O)[C@@H](O)[C@H]2O)c(=O)[nH]1 [UDP]
[1]; no exogenous GTP
  Effect on paclitaxel-induced tubulin assembly: had any inhibitory effect, nor did

## COc1cc2cc(c1Cl)N(C)C(=O)C[C@H](OC(=O)[C@H](C)N(C)C(C)=O)[C@]1(C)O[C@H]1[C@H](C)[C@@H]1C[C@@](O)(NC(=O)O1)[C@H](OC)/C=C/C=C(\C)C2 [maytansine]
[4]
  IC50: < 5 µM
[1]
  IC50: < 5 µM

## O=c1ccn([C@@H]2O[C@H](COP(=O)(O)OP(=O)(O)OP(=O)(O)O)[C@@H](O)[C@H]2O)c(=O)[nH]1 [UTP]
[1]; no exogenous GTP
  Effect on paclitaxel-induced tubulin assembly: stimulatory

## Nc1nc2c(ncn2[C@@H]2O[C@H](COP(=O)(O)OP(=O)(O)OP(=O)(O)O)[C@@H](O)[C@H]2O)c(=O)[nH]1 [GTP]
[1]; no exogenous GTP
  Effect on paclitaxel-induced tubulin assembly: enhancing assembly

## O=c1[nH]cnc2c1ncn2[C@@H]1O[C@H](COP(=O)(O)OP(=O)(O)OP(=O)(O)O)[C@@H](O)[C@H]1O [ITP]
[1]; no exogenous GTP
  Effect on paclitaxel-induced tubulin assembly: stimulatory

## O=c1[nH]c(=O)c2ncn([C@@H]3O[C@H](COP(=O)(O)OP(=O)(O)OP(=O)(O)O)[C@@H](O)[C@H]3O)c2[nH]1 [XTP]
[1]; no exogenous GTP
  Effect on paclitaxel-induced tubulin assembly: stimulatory

## O=c1[nH]cnc2c1ncn2[C@@H]1O[C@H](COP(=O)(O)OP(=O)(O)O)[C@@H](O)[C@H]1O [IDP]
[1]; no exogenous GTP
  Effect on paclitaxel-induced tubulin assembly: had any inhibitory effect, nor did

## Nc1nc2c(ncn2[C@@H]2O[C@H](COP(=O)(O)OP(=O)(O)O)[C@@H](O)[C@H]2O)c(=O)[nH]1 [GDP]
[1]; 5 μM GDP
  Effect on paclitaxel-induced tubulin assembly: significant inhibitory effect
[1]; 100 μM GDP
  Effect on paclitaxel-induced tubulin assembly: almost totally eliminated
[1]; 57 vs 15 μM
  Increase of the IC50 when 2 mM MgCl2 was added: ~4 fold
[5]
  IC50 with subtilisin-treated tubulin lower than value obtained with MAPs: about 40%
[6]
  Displacement of fluorescent taxoid analog from microtubules: unable to displace the fluorescent taxoid
[7]
  Kd: 0.02 to 0.06 µM
[8]; 5 μM GDP
  Mean microtubule length ± SD, Average: 2.8 ± 2.1 μm
  Mean microtubule length ± SD, Experiment I: 3.7 ± 2.2 μm
  Mean microtubule length ± SD, Experiment II: 2.1 ± 1.5 μm
[8]; 10 μM GDP
  Mean microtubule length ± SD, Average: 2.8 ± 2.1 μm
  Mean microtubule length ± SD, Experiment I: 3.5 ± 2.3 μm
  Mean microtubule length ± SD, Experiment II: 2.2 ± 1.6 μm
[8]; 50 μM GDP
  Mean microtubule length ± SD, Average: 2.7 ± 2.4 μm
  Mean microtubule length ± SD, Experiment I: 4.5 ± 3.2 μm
  Mean microtubule length ± SD, Experiment II: 2.0 ± 1.5 μm
[8]; whatever the GDP concentration (5-50 μM)
  Change in average microtubule length: essentially no change

## Nc1ccn([C@@H]2O[C@H](COP(=O)(O)OP(=O)(O)OP(=O)(O)O)[C@@H](O)[C@H]2O)c(=O)n1 [CTP]
[1]; no exogenous GTP
  Effect on paclitaxel-induced tubulin assembly: Still weaker effects
